Screens from PubChem BioAssay.
ALR inh: human ALR oxidase inhibition via reduced H2O2 | P55789 | purified ALR, DTT oxidation, H2O2 HRP-luminol luminescence | 3.8% of 290,000 active | inhibition, % (test concentration not listed);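 active = mean replicate inhibition above about 79%, with every replicate also reaching it, limit read from the data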
Target sequence (P55789 whole entry, looked up): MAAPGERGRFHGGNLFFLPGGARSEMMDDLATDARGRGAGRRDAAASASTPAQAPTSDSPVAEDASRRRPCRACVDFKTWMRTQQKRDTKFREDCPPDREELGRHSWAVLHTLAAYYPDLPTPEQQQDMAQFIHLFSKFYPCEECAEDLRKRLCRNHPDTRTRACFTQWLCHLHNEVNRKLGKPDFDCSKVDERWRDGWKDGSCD
EBNA-1 inh: blocks EBNA-1 binding to DNA | EBNA-1 DNA binding, fluorescence polarization | AID 1950 | 0.34% of 300,000 active | inhibition, % at 14.8 µM; in the data active = inhibition above about 28%
ZTA counter: ZTA (EBV) inhibition in EBNA-1 counter-screen. P03206. ZTA-DNA binding, fluorescence polarization. inhibition, % at 11 µM. 0.15% of 320,000 active. AID 2234; in the data active = inhibition above about 33%
Target sequence (P03206 whole entry, looked up): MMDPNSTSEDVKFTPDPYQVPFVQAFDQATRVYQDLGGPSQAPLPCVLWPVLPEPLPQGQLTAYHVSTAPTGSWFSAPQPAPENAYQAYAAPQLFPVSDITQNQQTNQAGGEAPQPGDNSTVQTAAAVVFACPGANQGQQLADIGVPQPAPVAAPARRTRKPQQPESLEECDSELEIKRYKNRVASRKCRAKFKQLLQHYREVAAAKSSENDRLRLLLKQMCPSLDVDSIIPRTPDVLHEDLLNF
HCV core dimer: blocks dimerization of HCV core protein; TR-FRET GST/Flag-core106 dimerization, 1536-well; inhibition, % at 5 µM; 0.33% of 300,000 active;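 active = inhibition above the mean of all tested compounds plus 3 SD, set per screening campaign, cut at about 45% in these data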
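Assay system: GST-tagged and Flag-tagged HCV core protein residues 1-106 / Times: compound-protein-antibody incubation 4 h at 22.5 °C / Signal: time-resolved FRET, ex 340 nm, em 617 and 671 nm / Evaluation: % inhibition based on acceptor/donor emission ratio / Benchmarks: wells lacking GST-core106 and wells with excess unlabelled core106 / Repeats: singlicate, one well per compound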
M18AAP inhibitor: blocks P. falciparum M18 aspartyl aminopeptidase; recombinant PfM18AAP, H-Glu-NHMec fluorogenic cleavage; inhibition, % at 7.35 µM; 1.2% of 290,000 active;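 active = inhibition above the campaign mean inhibition over all tested compounds plus 3 SD, cut at about 28% in these data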;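 also: 0% = plate median of test compound wells and 100% = 2 mM ZnCl2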
HCV NS3 hel inh: inhibitors of Hepatitis C virus NS3 helicase; 0.56% of 290,000 active; inhibition, % at 10.9 µM; AID 1800; NS3 helicase DNA unwinding, Cy5 molecular beacon fluorescence;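 active = inhibition above the mean of all tested compounds plus 3 SD, set per campaign, cut at about 35% in these data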;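 also: 0% = DMSO wells and 100% = thioflavine S control wells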
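System: NS3 helicase fragment of HCV / Schedule: 1 h at 25 °C / Control set: DMSO alone as 0% and 110 µM thioflavine S as 100% / Reagent: Cy5/quencher beacon DNA duplex and ATP to start / Technique: Cy5 fluorescence / Replication: singlicate / Evaluation: % inhibition of end-to-start signal ratio versus controls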
Numbers without * were called inactive; / = no result given. Sampled rows, rich in hits. Any-hit rate of the full collection: about 5.2%.

SMILES | ALR inh | EBNA-1 inh | ZTA counter | HCV core dimer | M18AAP inhibitor | HCV NS3 hel inh
Cc1nn(-c2ccc(Cl)cc2)c(Cl)c1/C=N/NC(=O)c1ccc(NS(=O)(=O)c2cccs2)cc1 | -5 | -4 | -2 | 54* | / | /
COc1ccc2nc(SCC(=O)NC(C)c3ccccc3)[nH]c2c1 (stereo not given) | 10 | / | -2 | / | / | /
COc1ccc(C2=NN(CC(=O)NCC(OC)OC)C(=O)CC2)cc1 | 7 | 0 | 4 | -1 | -5 | -4
O=C(N/N=C/c1ccncc1)c1cccc(N/N=C/c2ccncc2)c1 | 96* | 9 | -6 | -1 | -6 | 0
CCCN1CCC(=O)N([C@H](CSc2ccc(OC)cc2)CC(C)C)CC1 | 99* | -10 | -11 | -6 | / | /
Cc1ccc(S(=O)(=O)NC(=O)c2cc(C)n(-c3ccccc3)c2C)cc1 | 39 | 0 | -5 | 9 | 5 | 8
CC(C)N(CCO)C(=O)C(c1ccccc1)c1ccccc1 | 0 | 0 | -4 | 1 | -2 | 1
CCCCCn1c(NC2CCCCC2)nc2c1c(=O)[nH]c(=O)n2C | 30 | 4 | 3 | 7 | / | /
Brc1ccc(C2=CSC3=NCCN23)cc1 | / | -8 | -14 | 11 | 9 | -2
NC(=O)c1ccc(NC(=O)CCN=C2NS(=O)(=O)c3ccccc32)cc1 | 0 | -1 | -12 | 0 | / | /
Cc1ccc(C)c(OCCC(=O)OCC(=O)NCc2ccc(F)cc2)c1 | 1 | -5 | 5 | 0 | 3 | 2
O=S(=O)(/N=S1/CC=CCN1S(=O)(=O)c1ccccc1)c1ccccc1 (stereo not given) | 99* | 6 | -16 | -5 | 17 | 2
Cc1ccn2cc(-c3cccc(NS(C)(=O)=O)c3)nc2c1 | 97* | 8 | -10 | -4 | 0 | -10
O=C(OC1CO[C@H]2O[C@@H]1[C@H](OC(=O)c1ccccc1)[C@H]2OC(=O)c1ccccc1)c1ccccc1 (stereo not given in full) | 2 | -11 | 21 | 3 | / | /
CCOc1ccc(CSC2=NCCN2)cc1Cl | 100* | -11 | 18 | -9 | -5 | -12
O=C(NCc1n[nH]c(=S)n1-c1ccccc1)c1cccs1 | 50 | -5 | -6 | 4 | 28* | 3
COCCN(C(=O)C1=COCCO1)c1c(N)n(CC(C)C)c(=O)[nH]c1=O | 1 | / | -14 | / | / | /
Nc1cc(S(=O)(=O)N2CCOCC2)ccc1N1CCCCC1 | 98* | / | / | / | / | /
COc1cc(/C=N/N=C2\CC3CCC2(C)C3(C)C)ccc1O (stereo not given) | 99* | 2 | -9 | -4 | 3 | -8
Cc1ccccc1N1C(=O)CC(Nc2ccc3c(c2)OCO3)C1=O (stereo not given) | 95* | 21 | -8 | -13 | 30* | 13
O=C(CSc1cnc2ccccc2n1)c1ccc(F)cc1 | 97* | 8 | -3 | 4 | 12 | 5
COc1ccc(F)cc1C(=O)C1CCCN(C(=O)c2ccccc2N(C)C)C1 (stereo not given) | -2 | 1 | 1 | 5 | -2 | -6
COc1ccc(C(=O)NC(=S)NNC(=O)COc2ccccc2)cc1 | 98* | 15 | 15 | 4 | 23 | -7
CN(C)CCCN1c2ccccc2Sc2ccc(Cl)cc21 | 98* | -2 | 0 | -22 | 15 | -73
COc1cnc(SCc2ccc(Cl)cc2)nc1Cl | 98* | 5 | -11 | 1 | 2 | 1
CCN(Cc1ccccc1)c1ccc(/C=N/N=C(N)N)cc1 | 99* | -3 | -2 | -14 | 2 | -91
O=C(CNc1ccccc1)N/N=C/c1cc([N+](=O)[O-])ccc1N1CCCC1 | / | -7 | -7 | 2 | 4 | 4
O=C(NCc1ccco1)C1CC(=O)N(c2ccc(O)cc2)C1 (stereo not given) | 99* | 1 | -2 | -2 | 11 | -1
CC(C)c1ccc(O)c(NC(=O)c2cccnc2)c1 | 89* | 12 | -1 | 0 | 6 | -7
C/C(=N/NS(=O)(=O)c1cc(C)ccc1C)c1ccc2c(c1)OCO2 | 28 | / | / | / | 3 | -2
